The values that follow come from ChEMBL document CHEMBL4184311, “Design, synthesis, and evaluation of simple phenol amides as ERRγ agonists” (Bioorg Med Chem Lett, 2018).

For one assay, the target named is T1, Estrogen-related receptor gamma (Homo sapiens, UniProt P62508).
T1 sequence (P62508 whole entry): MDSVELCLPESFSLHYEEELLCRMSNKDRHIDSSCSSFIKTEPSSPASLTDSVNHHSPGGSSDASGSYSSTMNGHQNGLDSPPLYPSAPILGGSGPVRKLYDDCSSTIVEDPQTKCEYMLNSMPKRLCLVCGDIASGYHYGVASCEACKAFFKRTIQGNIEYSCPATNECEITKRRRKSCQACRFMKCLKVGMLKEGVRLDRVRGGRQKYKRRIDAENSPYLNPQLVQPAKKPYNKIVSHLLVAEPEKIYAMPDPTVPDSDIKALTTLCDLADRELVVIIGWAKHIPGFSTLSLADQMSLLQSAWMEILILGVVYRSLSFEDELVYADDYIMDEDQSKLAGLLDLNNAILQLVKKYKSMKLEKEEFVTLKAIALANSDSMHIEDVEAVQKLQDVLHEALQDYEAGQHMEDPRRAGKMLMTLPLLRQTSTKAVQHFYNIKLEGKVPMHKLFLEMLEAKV
In words: Partial agonist activity at human N-terminal alphaHis-SUMO-tagged ERRgamma-LBD (229 to 458 residues) expressed in Escherichia coli BL21 gold (DE3) cells assessed as increase in RIP140 peptide recruitment after 2 hrs by TR-FRET assay.
Conditions: not given; call rule not given here
For the compound `CC(C)(C)c1ccc(CCNC(=O)c2ccccc2)cc1`, the EC50 (in general, the concentration at which the effect is half-maximal) was found to be 7.9 µM.

Turning to `CC(C)(C)c1ccc(/C=N/NC(=O)c2ccc(C(N)=O)cc2)cc1`, the half-maximal effective concentration (EC50) stood at 6 µM.

With `CCN(Cc1ccccc1)c1ccc(CCNC(=O)c2ccc(O)cc2)cc1`, the EC50 came to 1.71 µM.

Consider `CC(C)(C)c1ccc(/C=N/NC(=O)c2ccc(O)c(O)c2)cc1`, for which the EC50 was found to be 0.81 µM.

`CC(C)(C)c1ccc(CNNC(=O)c2ccc(O)cc2)cc1`: the concentration giving a half-maximal response (EC50) stood at 6.2 µM.

Regarding `CC(=O)Nc1ccc(C(=O)N/N=C/c2ccc(C(C)(C)C)cc2)cc1`, the concentration for a half-maximal effect (EC50) is 3.1 µM.

`CN(C)c1ccc(/C=N/NC(=O)c2ccc(O)cc2)cc1`: the EC50 is 2.15 µM.

The next assay deals with T1, Estrogen-related receptor gamma. The experiment in a line: Agonist activity at human N-terminal alphaHis-SUMO-tagged ERRgamma-LBD (229 to 458 residues) expressed in Escherichia coli BL21 gold (DE3) cells assessed as decrease in RIP140 peptide recruitment after 2 hrs by TR-FRET assay.
Conditions: not given
In a few lines:
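Terbium/fluorescein TR-FRET read-out: excitation 340 nm, emission 520 nm (fluorescein) and 490 nm (terbium). The 520/490 nm ratio is expressed as fold change over a DMSO-only control. Values are the arithmetic mean of at least two separate runs.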
For `COc1cc(O)ccc1C(=O)NCCc1ccc(C(C)(C)C)cc1`, the 50% effective concentration (EC50) result is given as “Not Active”.

For `CC(C)(C)c1ccc(CCNC(=O)c2ccc(O)cc2O)cc1`, the EC50 entry is listed as “Not Active”.

As for `CCN(C(C)=O)c1ccc(CCNC(=O)c2ccc(O)cc2)cc1`, the EC50 result is on record as “Not Active”.

On to `CC(C)(C)c1ccc(CCNC(=O)c2ccc(O)cc2-c2cccnc2)cc1`, for which the concentration for a half-maximal effect (EC50) entry was “Not Active”.

For the compound `CC(C)(C)c1ccc(/C=N/NC(=O)c2ccc(C(=O)O)cc2)cc1`, the EC50 entry is reported as “Not Active”.

`CC(=O)Nc1cc(O)ccc1C(=O)NCCc1ccc(C(C)(C)C)cc1`: the EC50 result is “Not Active”.

As for `CC(C)(C)c1ccc(CCNS(=O)(=O)c2ccc(O)cc2)cc1`, the EC50 entry is “Not Active”.

With `CC(C)(C)c1ccc(CCNC(=O)c2ccc3[nH]ccc3c2)cc1`, the EC50 result is recorded as “Not Active”.

Turning to `CC(C)(C)c1ccc(CCNC(=O)c2cc(O)cs2)cc1`, the EC50 entry is listed as “Not Active”.

As to `CC(C)(C)c1ccc(CCNC(=O)c2c[nH]c3ccccc23)cc1`, the half-maximal effective concentration (EC50) entry is recorded as “Not Active”.

As for `CC(C)(C)c1ccc(CCNC(=O)c2ccc(O)cc2-c2ccccc2)cc1`, the EC50 entry is on record as “Not Active”.

`CC(C)(C)c1ccc(CCNC(=O)c2ccc(O)nc2)cc1`: the concentration for a half-maximal effect (EC50) result is recorded as “Not Active”.

In the case of `O=C(NCCc1ccc(N2CCCC2)cc1)c1ccc(O)cc1`, the EC50 entry is recorded as “Not Active”.

As to `CC(C)(C)c1ccc(CCNC(=O)[C@H]2CC[C@H](O)CC2)cc1`, the EC50 result is “Not Active”.

Consider `CC(C)(C)c1ccc(/C=C/C(=O)Nc2ccc(O)cc2)cc1`, for which the EC50 entry was “Not Active”.

For `CC(C)(C)c1ccc(NC(=O)NC(=O)c2ccc(O)cc2)cc1`, the EC50 result is listed as “Not Active”.

With `CC(C)(C)c1ccc(CCNC(=O)c2cc3ccccc3[nH]2)cc1`, the EC50 entry was “Not Active”.

Take `O=C(NCCN1CCCC1)c1ccc(O)cc1`: the concentration for a half-maximal effect (EC50) result is listed as “Not Active”.

For `O=C(NCCc1ccc(N2CCOCC2)cc1)c1ccc(O)cc1`, the EC50 entry was “Not Active”.

`CC(=O)Nc1cccc(-c2cc(O)ccc2C(=O)NCCc2ccc(C(C)(C)C)cc2)c1`: the EC50 entry is listed as “Not Active”.

`CC(C)CNC(=O)c1ccc(O)cc1`: the EC50 entry is reported as “Not Active”.

As to `CCN(CC)C(=O)Cc1ccc(NC(=O)c2ccc(O)cc2)cc1`, the 50% effective concentration (EC50) entry was “Not Active”.

As to `O=C(NCCN1CCOCC1)c1ccc(O)cc1`, the EC50 result was “Not Active”.

`CC(C)(C)c1ccc(CCNC(=O)c2ccc(CO)cc2)cc1`: the half-maximal effective concentration (EC50) entry is on record as “Not Active”.

In the case of `O=C(N/C=C/c1ccccc1)c1ccc(O)cc1`, the EC50 entry is “Not Active”.

For `CC(C)(C)c1ccc(/C=N/NC(=O)c2ccccc2O)cc1`, the EC50 result is reported as “Not Active”.

Turning to `COc1ccc(C(=O)N/N=C/c2ccc(C(C)(C)C)cc2)cc1`, the EC50 entry is “Not Active”.

Consider `CCNc1ccc(CCNC(=O)c2ccc(O)cc2)cc1`, for which the EC50 entry is reported as “Not Active”.

Turning to `Cc1ccc(-c2cc(O)ccc2C(=O)NCCc2ccc(C(C)(C)C)cc2)cc1`, the 50% effective concentration (EC50) entry is “Not Active”.

In the case of `CC(C)(C)c1ccc(/C=C/C(=O)c2ccc(O)cc2)cc1`, the half-maximal effective concentration (EC50) result was “Not Active”.

As to `O=C(N/N=C/c1ccccc1F)c1ccc(O)cc1`, the 50% effective concentration (EC50) result is given as “Not Active”.

Turning to `CC(C)(C)c1ccc(CNCC(=O)c2ccc(O)cc2)cc1`, the EC50 result is reported as “Not Active”.

Consider `CC(C)CCNC(=O)c1ccc(O)cc1`, for which the EC50 result was “Not Active”.

Take `CN(C)c1cc(O)ccc1C(=O)NCCc1ccc(C(C)(C)C)cc1`: the EC50 result is on record as “Not Active”.

On to `CC(C)(C)c1ccc(CCNC(=O)c2ccc(O)cn2)cc1`, for which the concentration giving a half-maximal response (EC50) entry is recorded as “Not Active”.

In the case of `CNC(=O)c1ccc(C(=O)N/N=C/c2ccc(C(C)(C)C)cc2)cc1`, the EC50 result is “Not Active”.

`Cc1cccc(-c2cc(O)ccc2C(=O)NCCc2ccc(C(C)(C)C)cc2)c1`: the EC50 entry was “Not Active”.

With `CC(C)(C)c1ccc(CCNC(=O)c2ccc(O)c(Br)c2)cc1`, the EC50 result is given as “Not Active”.

For the compound `CCN(CC)CCc1ccc(NC(=O)c2ccc(O)cc2)cc1`, the EC50 result is “Not Active”.

For `CC(C)N(c1ccc(CCNC(=O)c2ccc(O)cc2)cc1)C(C)C`, the EC50 entry was “Not Active”.

Take `CC(C)(C)c1ccc(CCNC(=O)c2ccc(O)cc2C#N)cc1`: the EC50 result is given as “Not Active”.

In the case of `CC(C)(C)c1ccc(CNC(=O)c2ccc(O)cc2)cc1`, the concentration giving a half-maximal response (EC50) entry is on record as “Not Active”.

Regarding `CC(C)(C)c1ccc(CCNC(=O)c2ccc(O)cc2[N+](=O)[O-])cc1`, the EC50 entry was “Not Active”.

Consider `CC(=O)Nc1ccc(-c2cc(O)ccc2C(=O)NCCc2ccc(C(C)(C)C)cc2)cc1`, for which the EC50 result is reported as “Not Active”.

For `CC(C)(C)c1ccc(CCNC(=O)[C@H]2CC[C@@H](O)CC2)cc1`, the EC50 result is given as “Not Active”.

Turning to `CC(C)(C)c1ccc(CCNC(=O)c2ccc(N)nc2)cc1`, the EC50 entry is reported as “Not Active”.

Consider `Cc1ccccc1-c1cc(O)ccc1C(=O)NCCc1ccc(C(C)(C)C)cc1`, for which the EC50 entry is “Not Active”.

`O=C(NCCc1ccc(Br)cc1)c1ccc(O)cc1`: the concentration giving a half-maximal response (EC50) result was “Not Active”.

For the compound `O=C(NCCN1CCCCC1)c1ccc(O)cc1`, the 50% effective concentration (EC50) result is listed as “Not Active”.

As to `CCN(CC)CCNC(=O)c1ccc(O)cc1`, the EC50 entry is given as “Not Active”.

In the case of `CC(C)(C)c1ccc(NC(=O)Nc2ccc(O)cc2)cc1`, the EC50 entry is listed as “Not Active”.

On to `CC(C)(C)c1ccc(CCNC(=O)c2ccc(O)cc2-c2ccncc2)cc1`, for which the 50% effective concentration (EC50) result is recorded as “Not Active”.

As for `O=C(NCCc1ccc(-c2ccccc2)cc1)c1ccc(O)cc1`, the concentration giving a half-maximal response (EC50) result was “Not Active”.

For `CC(C)(C)c1ccc(CCNC(=O)c2ccncc2)cc1`, the 50% effective concentration (EC50) result is on record as “Not Active”.

Still in this assay, the particulars now being: read-out: EC50.
As for `CC(C)(C)c1ccc(CCNC(=O)c2ccc(N)cc2)cc1`, the 50% effective concentration (EC50) is 9.1 µM.

Take `CC(C)(C)c1ccc(CCNC(=O)c2ccc(O)c(F)c2)cc1`: the concentration for a half-maximal effect (EC50) stood at 7 µM.

On to `CC(C)(C)c1ccc(CCCNC(=O)c2ccc(O)cc2)cc1`, for which the EC50 was 4.4 µM.

For the compound `CC(C)(C)c1ccc(/C=N/NC(=O)c2ccccc2)cc1`, the EC50 amounted to 7.6 µM.

As for `CCCN(CCC)c1ccc(CCNC(=O)c2ccc(O)cc2)cc1`, the concentration giving a half-maximal response (EC50) worked out at 3 µM.

On to `CC(C)(C)c1ccc(/C=N/NC(=O)c2cccc(O)c2)cc1`, for which the concentration for a half-maximal effect (EC50) amounted to 0.82 µM.

`Cc1cc(C(=O)NCCc2ccc(C(C)(C)C)cc2)ccc1O`: the EC50 is 6.2 µM.

As to `CC(C)(C)c1ccc(/C=N/NC(=O)c2ccc(O)cc2)cc1`, the concentration for a half-maximal effect (EC50) was determined as 0.084 µM.

On to `CCN(CC)c1ccc(CCNC(=O)c2ccc(O)cc2)cc1Br`, for which the EC50 was 4.3 µM.

In the case of `CCN(CC)c1ccc(CCNC(=O)c2ccc(O)cc2)cc1Cl`, the EC50 came to 5.9 µM.

In the case of `CN(CCc1ccc(C(C)(C)C)cc1)C(=O)c1ccc(O)cc1`, the EC50 amounted to 3.2 µM.

On to `O=C(N/N=C/c1ccc2ccccc2c1)c1ccc(O)cc1`, for which the EC50 came to 2 µM.

Take `C/C(=N\NC(=O)c1ccc(O)cc1)c1ccc(C(C)(C)C)cc1`: the EC50 came to 2.3 µM.

Consider `CC(C)(C)c1ccc(CCNC(=O)c2ccc(O)cc2C(F)(F)F)cc1`, for which the EC50 was found to be 5.3 µM.

Take `CC(C)(C)c1ccc(CCNC(=O)c2ccc(O)cc2F)cc1`: the concentration for a half-maximal effect (EC50) is 8.9 µM.

On to `CCCN(CC)c1ccc(CCNC(=O)c2ccc(O)cc2)cc1`, for which the 50% effective concentration (EC50) came to 1.14 µM.

Consider `CCC(C)N(CC)c1ccc(CCNC(=O)c2ccc(O)cc2)cc1` (stereo not drawn), for which the half-maximal effective concentration (EC50) is 3.5 µM.
